The full list was thinned out, with hits kept by preference.
Diaphorase inh: inhibits diaphorase or chemically oxidizes, flagging diaphorase assay artifacts | diaphorase resazurin-to-resorufin fluorescence, NADH, 16 min; bacterial (C. kluyveri) enzyme, not human | inhibition, % at 20 µM | 0.69% of 190,000 active;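 active means primary screen inhibition at 20 µM above a set limit, cut at about 50% in these data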;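 further: plate controls were DMSO with full reaction for no effect and wells lacking NADH for full effect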
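Assay system: diaphorase enzyme from Clostridium kluyveri. Quantity: enzyme working solution with 0.14 U/mL diaphorase. Schedule: reaction incubation of 16 min at room temperature. Technique: resorufin fluorescence, excitation 544 nm, emission 590 nm. Controls: No-NADH positive control and DMSO neutral control.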
G6PDH counter: counter-screen for G6PDH assay hits: L. mesenteroides G6PDH inhibition | Purified L. mesenteroides G6PDH, diaphorase/resazurin coupled fluorescence, 45 min | inhibition, % at 5 µM | 0.12% of 200,000 active | AID 1020
PfG6PD inh: PfG6PD (Plasmodium falciparum) enzyme inhibition; PfGluPho enzyme, NADPH resazurin-diaphorase fluorescence; inhibition, % at 20 µM; 0.78% of 350,000 active; AID 504690;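 active means inhibition reaching at least a set limit at 20 µM in the primary screen, cut at about 59% in these data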;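 further: 0% = DMSO wells with substrate and 100% = DMSO wells lacking glucose-6-phosphate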
DTT redox prof: compounds producing H2O2 with reducing agent – biochemical, NIH compound library profiling, artefact control for MLSCN library redox annotation, primary screen. 0.03% of 200,000 active. activation, % at 10 µM. DTT-dependent redox cycling H2O2, phenol red/HRP absorbance; 100% = 100 µM peroxide control, 0% = buffer;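 active means activation of at least 50% relative to the plate's high and low controls in the primary single-dose screen; inactive means activation below 50%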;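 further: compound incubated with DTT at 0.8 mM final as the reducing agent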
Diaphorase act: diaphorase activation or chemical reduction counter-screen. Diaphorase/resazurin coupled assay, resorufin fluorescence, 16 min; active compounds read high; 1 = vehicle wells, 0 = NADH-free wells. 0.005% of 190,000 active. activation factor at 20 µM;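 active means diaphorase activity raised at least twofold by the compound at 20 µM; inactive means activation factor below 2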
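Assay system: bacterial diaphorase enzyme (C. kluyveri) / Input: enzyme 0.07 U/mL final / Medium: 50 mM HEPES pH 7.4 with 4.542 mM MgCl2, 0.005% Tween 20 / Doses: single compound dose of 20 µM, 1% DMSO final / Incubation: 16 min enzyme reaction, ambient temperature / Signal: fluorescence, excitation 544 nm and emission 590 nm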
Lmaj promast: inhibitors of Leishmania major promastigote growth | inhibition, % at 10 µM | 9% of 200,000 active | AID 1063 | Leishmania major promastigotes, resazurin fluorescence viability;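 further: promastigotes grown with compound for 44 hours at 28 °C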
Active calls of the source: *; / = not tested or not shown. Unless noted, no stated cut-off is given here; in the data, active means inhibition above about 50%; inactive means the rest.

SMILES	Diaphorase inh	G6PDH counter	PfG6PD inh	DTT redox prof	Diaphorase act	Lmaj promast
O=C(Nc1nnc(-c2cccs2)o1)c1cccc(Oc2ccccc2)c1	-11.2	2.8	-30.8	-1.2	1.1	52.0*
CCOC(=O)C1=C(C)NC(=O)C1CC(=O)O (stereo not drawn)	-5.2	-5.7	-3.6	-0.2	1.1	-2.7
Cc1cccc(NC(=O)CSc2nnc(CNC(=O)c3ccc(S(=O)(=O)N(C)C)cc3)n2-c2cccc(C)c2)c1	2.9	10.6	3.3	0.6	1	72.1*
COc1ccc(C)cc1NC(=O)CNC(c1ccccc1)c1ccccc1	/	/	16.6	/	/	/
O=C(NCCc1ccc(Cl)cc1Cl)C1=CC=CN2CCS(=O)(=O)N=C12	/	/	4.4	/	/	/
COc1cccc(OCc2cc(C(=O)NC(C)c3cnn(C)c3C)no2)c1 (stereo not drawn)	/	/	-15.5	/	/	/
O=C(Nc1cccc(S(=O)(=O)N2CCCCC2)c1)c1ccco1	/	/	11.1	/	/	/
CC1CN(c2nc3ccccc3nc2C(C#N)C(=O)OC2CCCCC2)CC(C)O1 (stereo not drawn)	0.5	-12.4	1.1	4.1	1	64.2*
CCCCC(=O)N(Cc1ccc2c(c1)OCO2)Cc1nc2ccccc2c(=O)[nH]1	9.0	13.4	7.6	0.7	0.9	-1.4
COc1cc(C(=O)Nc2nc(C)cc(C)n2)cc(OC)c1OC	/	/	-2.3	/	/	/
CC1C(c2ccccc2)OCCN1C(=S)NC(=O)c1ccccc1 (stereo not drawn)	/	/	38.0	/	/	/
CCCCC(CC)CN1C(=O)/C(=C/c2ccncc2)SC1=S (stereo not drawn)	-1.7	4.7	13.1	-4.1	1	96.5*
O=C(CCNC(=O)c1ccccc1Cl)Nc1ccc(Cl)c(C(F)(F)F)c1	9.5	8.8	5.2	0.3	0.9	51.3*
CCCCCCOc1ccc(/C(N)=N/O)cc1	19.0	3.3	-15.8	2.1	0.8	86.5*
CCCCCCCCCC(=O)O	/	/	-23.5	/	/	/
Cc1cccc(C(=O)NC(=S)NCc2cccnc2)c1	12.0	-1.9	11.1	/	0.9	32.0
C=CCn1c(=NC(=O)c2ccc(S(=O)(=O)N3CCCc4ccccc43)cc2)sc2cc(S(N)(=O)=O)ccc21	25.3	-10.4	19.3	0.0	0.7	100.0*
CCn1c(/C=C2/C(=O)N(C)c3ccccc32)nc2ccccc2c1=O	1.0	6.0	17.3	-3.0	1	31.5
COc1ccc(Cc2nc3ccccc3c(=O)n2N)cc1OC	/	/	-7.6	/	/	/
COc1ccc(NS(=O)(=O)c2cc(NC(=O)c3ccco3)ccc2N2CCCC2)cc1	13.9	-17.4	1.9	0.5	0.9	82.3*
Cc1nc2ccc(NC(=O)c3ccc([N+](=O)[O-])cc3[N+](=O)[O-])cc2s1	14.2	1.6	16.4	-0.9	0.9	99.6*
COc1ccc(OC(=O)c2cccc([N+](=O)[O-])c2)c(C(=O)/C=C/c2cccs2)c1	21.8	0.5	14.8	0.2	0.8	72.7*
Cc1ccc(N=C2C(=S)N(c3ccc(C)cc3)C(=N)N2/N=C/c2ccc(Cl)cc2)cc1	-6.2	5.6	30.8	1.6	1.1	100.1*
CC1CCCC(C)N1CC(O)COc1c(F)cc(Br)cc1F (stereo not drawn)	4.3	1.0	-9.2	0.4	1	74.0*
CCOc1cc(CNCCCN2CCOCC2)cc(Br)c1OCC(=O)Nc1cccc(C(F)(F)F)c1	-5.1	0.6	-2.4	-4.7	1.1	100.6*
SMILES	Diaphorase inh	G6PDH counter	PfG6PD inh	DTT redox prof	Diaphorase act	Lmaj promast
Cc1cc(C)n2nc(CNS(=O)(=O)c3ccc(F)c(C)c3)nc2n1	/	/	0.6	/	/	/
CCOC(=O)c1c(C)n(-c2ccccc2)c2ccc(O)c(CN(C)C)c12	0.7	-1.7	3.7	-2.0	1	94.3*
CCCCn1c(NC(=O)c2ccccc2)nc2ccccc21	8.0	5.5	41.2	-0.4	0.9	95.6*
COc1ccccc1CNC(=O)Cc1c[nH]c2ccccc12	/	/	9.7	/	/	/
Nc1c2c(nc3ccn(-c4ccccc4)c(=O)c13)CCCCC2	16.0	6.1	-0.9	2.1	0.8	41.9
CCC(C)(C)n1nnnc1C(c1cccnc1)N1CCCC(C)C1 (stereo not drawn)	15.1	3.5	11.6	0.3	0.8	87.2*
O=C1NC(=O)C(c2cn(-c3ccccc3)nc2-c2ccc(F)cc2)N1 (stereo not drawn)	21.3	-8.8	-11.1	0.5	0.8	-1.9
Cc1ccc(C)n1-c1ccc(NC(=O)c2ccccc2)cc1	7.6	-3.9	10.8	0.8	0.9	58.4*
Cc1oc(-c2ccc(Cl)cc2)nc1CS(=O)CC(=O)NCCCN1CCN(Cc2ccccc2)CC1 (stereo not drawn)	/	/	-3.2	/	/	/
CS(=O)(=O)N(CC(=O)Nc1ccccc1-c1ccccc1)c1ccc(F)cc1	12.5	10.5	6.8	-1.3	0.9	18.1
CC/C(O)=C1\C(=O)CC(c2ccccc2)CC1=NCCC(=O)O (stereo not drawn)	19.7	-0.5	-5.7	-0.2	0.8	-5.8
Cc1cccc(OCCC(=O)Nc2ccc(F)c(Cl)c2)c1	0.0	-4.6	11.3	0.2	1	65.3*
CN1CC(=O)N(CC(=O)Nc2cc(Cl)cc(Cl)c2)C1=O	14.0	1.9	-3.5	-2.8	0.9	-1.7
Cc1ccc(OCC(=O)N2CCN(c3nnc(-c4ccccc4)c4ccccc34)CC2)cc1	20.0	-3.1	-1.3	0.0	0.8	89.1*
O=C(Nc1ccc(Cl)c(S(=O)(=O)Nc2ccccc2Cl)c1)c1cccs1	25.9	3.5	-40.1	0.0	0.7	77.2*
CCOc1ccc(-c2cc(NC(=O)Cn3ncc4c3-c3ccccc3OC4)on2)cc1OCC	5.2	9.1	-11.3	-0.8	0.9	10.6
COc1ccc(-n2cc(CN(C)C3CCOCC3)c(-c3cccc(F)c3)n2)cc1	12.7	14.3	3.0	-1.0	0.9	16.1
Cc1ccc(N(CC(=O)NN=C2CCN(C)CC2)S(=O)(=O)c2ccccc2)c(C)c1	0.0	6.1	20.7	0.2	1	59.6*
COc1cccc(-c2nc(-c3ccccc3)nc(N3CCN(C)CC3)c2C#N)c1	-1.4	-3.3	13.4	0.1	1	50.8*
Cc1ccc(Cn2nc(C)c(NC(=O)CCCn3nc(C)c([N+](=O)[O-])c3C)c2C)cc1	13.9	7.0	-18.8	-0.4	0.9	51.5*
COC(=O)c1ccccc1NS(=O)(=O)c1cn(C)c(=O)n(C)c1=O	-1.0	-9.5	3.6	0.3	1	-5.8
COc1ccc(OCCCNCCc2ccccc2)cc1	5.0	-3.8	-3.1	0.0	0.9	-10.5
COc1cc(CN2CCC(C(=O)NC3CCCC3)CC2)cc(OC)c1O	45.5	53.3*	15.6	-0.3	0.5	1.1
CC1CC(=O)N(CC(=O)NCc2ccccc2)c2ccccc2S1(=O)=O (stereo not drawn)	/	/	8.0	/	/	/
